Assay results published in ChEMBL document CHEMBL1150957, “DNA-damaging steroidal alkaloids from Eclipta alba from the suriname rainforest1” (J Nat Prod, 1998).
≈ marks a conversion by molar mass, not a printed value.

How the values were obtained:
Candida albicans = test: Antifungal activity against Candida albicans SC5314; assay type: functional
Saccharomyces cerevisiae [1] = test: Antifungal activity against Saccharomyces cerevisiae Sc7; assay type: functional
Saccharomyces cerevisiae [2] = test: Antifungal activity against Saccharomyces cerevisiae 1353; assay type: functional
How it was run: (§1)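 Agar-well diffusion on mutant yeast lawns (1140 ise1 rad52; 1353 ISE+ rad52 top1; 1138 ise2 rad52). Stationary-phase YEPD cultures resuspended in 0.9% saline to 25% transmission at 600 nm, flooded onto YEPD agar with 0.8% Noble agar overlay, dried. Samples in DMSO-MeOH (1:1) added to 6-7 mm wells; nystatin control at 20 μg/mL; 30 °C, 36–48 h; IC12 (dose giving 12-mm zone) from dose–response curve.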

Saccharomyces cerevisiae [3] = test: Antifungal activity against Saccharomyces cerevisiae 1138; assay type: functional; how it was run: as §1
Saccharomyces cerevisiae [4] = test: Antifungal activity against Saccharomyces cerevisiae 1140; assay type: functional; how it was run: as §1
M109 = test: Cytotoxicity against mouse M109 cells; assay type: functional, cell-based

C[C@H]1CCC([C@H](C)[C@H]2CC[C@H]3[C@@H]4CC=C5C[C@@H](O)CC[C@]5(C)[C@H]4CC[C@]23C)=NC1
MIC (Candida albicans): 12.5 µg/mL (≈ 31.4 µM)
MIC (Saccharomyces cerevisiae [1]): 6.25 µg/mL (≈ 15.7 µM)
IC12 (Saccharomyces cerevisiae [2]): 0.69 µg/mL
IC12 (Saccharomyces cerevisiae [3]): 0.88 µg/mL
IC12 (Saccharomyces cerevisiae [4]): 1.12 µg/mL

C[C@H](C1=NC[C@](C)(O)CC1)[C@H]1CC[C@H]2[C@@H]3CC=C4C[C@@H](O)CC[C@]4(C)[C@H]3CC[C@]12C
MIC (Candida albicans): < 3.1 µg/mL
IC50 (M109): 31.2 µg/mL (≈ 75.4 µM)
MIC (Saccharomyces cerevisiae [1]): 6.25 µg/mL (≈ 15.1 µM)
IC12 (Saccharomyces cerevisiae [2]): 4 µg/mL
IC12 (Saccharomyces cerevisiae [3]): 0.35 µg/mL
IC12 (Saccharomyces cerevisiae [4]): 2.5 µg/mL

C[C@H]1CCC([C@H](C)[C@H]2CC[C@H]3[C@@H]4CC=C5[C@@H](O)[C@@H](O)CC[C@]5(C)[C@H]4CC[C@]23C)=NC1
MIC (Candida albicans): 400 µg/mL (≈ 967 µM)
IC50 (M109): 10.5 µg/mL (≈ 25.4 µM)
MIC (Saccharomyces cerevisiae [1]): 200 µg/mL (≈ 484 µM)
IC12 (Saccharomyces cerevisiae [2]): 24 µg/mL
IC12 (Saccharomyces cerevisiae [3]): 10 µg/mL
IC12 (Saccharomyces cerevisiae [4]): 23 µg/mL

C[C@H]1CCC([C@H](C)[C@H]2CC[C@H]3[C@@H]4CCC5=CC(=O)CC[C@]5(C)[C@H]4CC[C@]23C)=NC1
IC50 (M109): 16.8 µg/mL (≈ 42.5 µM)
IC12 (Saccharomyces cerevisiae [2]): 50 µg/mL
IC12 (Saccharomyces cerevisiae [3]): 14 µg/mL
IC12 (Saccharomyces cerevisiae [4]): 45 µg/mL

C[C@H]1CCC([C@@H](C)[C@H]2CC[C@H]3[C@@H]4CC=C5[C@@H](O)[C@@H](O)CC[C@]5(C)[C@H]4CC[C@]23C)=NC1
MIC (Candida albicans): 200 µg/mL (≈ 484 µM)
IC50 (M109): 15.5 µg/mL (≈ 37.5 µM)
MIC (Saccharomyces cerevisiae [1]): 100 µg/mL (≈ 242 µM)
IC12 (Saccharomyces cerevisiae [2]): > 50 µg/mL
IC12 (Saccharomyces cerevisiae [3]): 12 µg/mL
IC12 (Saccharomyces cerevisiae [4]): 10 µg/mL

C[C@@H]1[C@H](O)[C@@H](C)/C=C/C=C/C=C/C=C/C=C/C=C/C=C/[C@H](O[C@@H]2O[C@H](C)[C@@H](O)[C@H](N)[C@@H]2O)C[C@@H]2O[C@](O)(C[C@@H](O)C[C@@H](O)[C@H](O)CC[C@@H](O)C[C@@H](O)CC(=O)O[C@H]1C)C[C@H](O)[C@H]2C(=O)O [AMPHOTERICIN B]
MIC (Candida albicans): 1.6 µg/mL (≈ 1.73 µM)
IC50 (M109): 7.5 µg/mL (≈ 8.12 µM)
MIC (Saccharomyces cerevisiae [1]): 12.5 µg/mL (≈ 13.5 µM)
IC12 (Saccharomyces cerevisiae [2]): 25 µg/mL
IC12 (Saccharomyces cerevisiae [3]): 8.1 µg/mL
IC12 (Saccharomyces cerevisiae [4]): 15.6 µg/mL

Cc1cnc([C@H](C)[C@H]2CC[C@H]3[C@@H]4CC=C5C[C@@H](O)CC[C@]5(C)[C@H]4CC[C@]23C)c(O)c1 [ECLIPTALBINE]
MIC (Candida albicans): 20 µg/mL (≈ 48.8 µM)
IC50 (M109): > 20 µg/mL
MIC (Saccharomyces cerevisiae [1]): 20 µg/mL (≈ 48.8 µM)
IC12 (Saccharomyces cerevisiae [2]): 0.4 µg/mL
IC12 (Saccharomyces cerevisiae [3]): 0.04 µg/mL
IC12 (Saccharomyces cerevisiae [4]): 0.7 µg/mL

CC(=O)N1CCN(c2ccc(OCC3COC(Cn4ccnc4)(c4ccc(Cl)cc4Cl)O3)cc2)CC1 (centres undefined) [KETOCONAZOLE]
MIC (Candida albicans): < 0.8 µg/mL
IC50 (M109): 17 µg/mL (≈ 32 µM)
MIC (Saccharomyces cerevisiae [1]): 1.6 µg/mL (≈ 3.01 µM)
IC12 (Saccharomyces cerevisiae [2]): 9.4 µg/mL
IC12 (Saccharomyces cerevisiae [3]): 2.5 µg/mL
IC12 (Saccharomyces cerevisiae [4]): 4.8 µg/mL

C[C@H]1CC[C@@H]([C@@H](C)[C@H]2CC[C@H]3[C@@H]4CC=C5C[C@@H](O)CC[C@]5(C)[C@H]4CC[C@]23C)NC1 [VERAMILINE]
IC12 (Saccharomyces cerevisiae [2]): 4 µg/mL
IC12 (Saccharomyces cerevisiae [3]): 3 µg/mL
IC12 (Saccharomyces cerevisiae [4]): 3 µg/mL

C[C@H]1CCC([C@@H](C)[C@H]2CC[C@H]3[C@@H]4CC=C5C[C@@H](O)CC[C@]5(C)[C@H]4CC[C@]23C)=NC1 [VERAZINE]
MIC (Candida albicans): 25 µg/mL (≈ 62.9 µM)
IC50 (M109): 12.5 µg/mL (≈ 31.4 µM)
MIC (Saccharomyces cerevisiae [1]): 6.25 µg/mL (≈ 15.7 µM)
IC12 (Saccharomyces cerevisiae [2]): 0.14 µg/mL
IC12 (Saccharomyces cerevisiae [3]): 0.14 µg/mL
IC12 (Saccharomyces cerevisiae [4]): 0.25 µg/mL
